According to ChEMBL document CHEMBL2429794, “Tuning the antibacterial activity of amphiphilic neamine derivatives and comparison to paromamine homologues” (J Med Chem, 2013):
In brackets after ≈: the same amount, converted by molar mass.

How the values were obtained:
Escherichia coli [1] = assay: Antibacterial activity against Escherichia coli L58058.1 expressing ANT2''-1A after 24 hrs by geometric microdilution method; format: functional; details: L58058.1, 24 h
Pseudomonas aeruginosa [2] = assay: Antibacterial activity against Pseudomonas aeruginosa PA22 (PT629) expressing MexXY after 24 hrs by geometric microdilution method; format: functional
Escherichia coli [3] = assay: microbe, parasite or virus in culture; details: ATCC 25922, 24 h
Staphylococcus aureus [4] = assay: Antibacterial activity against Staphylococcus aureus expressing aminoglycoside-[…] after 24 hrs by geometric microdilution method; format: functional
Summary of the method: (§1)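 Broth cultures were incubated in plates at 37 °C, and growth was read as absorbance at 650 nm after 1, 4, 7 and 24 h. Ampicillin (16 mg/L) was the positive control and DMSO the negative control. Each MIC (μg/mL) is the average of at least three determinations.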

Staphylococcus aureus [5] = assay: Antibacterial activity against Staphylococcus aureus expressing aminoglycoside-3'-O-phosphoryltransferase after 24 hrs by geometric microdilution method; format: functional; summary of the method: as §1
Escherichia coli [6] = assay: Antibacterial activity against Escherichia coli PAZ505H8101 expressing AAC6'-1B after 24 hrs by geometric microdilution method; format: functional; details: PAZ505H8101, 24 h
Klebsiella pneumoniae = assay: Antibacterial activity against Klebsiella pneumoniae ATCC 700603 after 24 hrs by geometric microdilution method; format: functional; details: ATCC 700603, 24 h
Pseudomonas aeruginosa [7] = assay: Antibacterial activity against Pseudomonas aeruginosa ATCC 27853 after 24 hrs by geometric microdilution method; format: functional; details: ATCC 27853, 24 h
Acinetobacter lwoffii [8] = assay: Antibacterial activity against Acinetobacter lwoffii ATCC 17925 after 24 hrs by geometric microdilution method; format: functional; details: ATCC 17925, 24 h
Pseudomonas aeruginosa [9] = assay: Antibacterial activity against Pseudomonas aeruginosa F03 expressing AAC6'-2A after 24 hrs by geometric microdilution method; format: functional; details: F03, 24 h
Staphylococcus aureus [10] = assay: Antibacterial activity against Staphylococcus aureus expressing aminoglycoside-6'-N-acetyltransferase/2''-O-phosphoryltransferase after 24 hrs by geometric microdilution method; format: functional; summary of the method: as §1
Staphylococcus aureus [11] = assay: Antibacterial activity against healthcare-acquired methicillin-resistant Staphylococcus aureus ATCC 33592 after 24 hrs by geometric microdilution method; format: functional; details: ATCC 33592, 24 h; summary of the method: as §1
Staphylococcus aureus [12] = assay: microbe, parasite or virus in culture; details: ATCC 25923, 24 h
Staphylococcus aureus [13] = assay: Antibacterial activity against fluoroquinolone-resistant Staphylococcus aureus 1199B expressing NorA efflux pump after 24 hrs by geometric microdilution method; format: functional; summary of the method: as §1
Acinetobacter lwoffii [14] = assay: Antibacterial activity against Acinetobacter lwoffii AI.88-483 expressing APH3'-6A after 24 hrs by geometric microdilution method; format: functional; details: AI.88-483, 24 h
Staphylococcus aureus [15] = assay: Antibacterial activity against 14- and 15-membered macrolide-resistant Staphylococcus aureus expressing MsrA efflux pump after 24 hrs by geometric microdilution method; format: functional; summary of the method: as §1
Staphylococcus aureus [16] = assay: Antibacterial activity against vancomycin-resistant Staphylococcus aureus VRS2 after 24 hrs by geometric microdilution method; format: functional; details: VRS2, 24 h; summary of the method: as §1

Row | Structure (SMILES) | MIC (Escherichia coli [1]) [µg/mL] | MIC (Pseudomonas aeruginosa [2]) [µg/mL] | MIC (Escherichia coli [3]) [µg/mL] | MIC (Staphylococcus aureus [4]) [µg/mL] | MIC (Staphylococcus aureus [5]) [µg/mL] | MIC (Escherichia coli [6]) [µg/mL] | MIC (Klebsiella pneumoniae) [µg/mL] | MIC (Pseudomonas aeruginosa [7]) [µg/mL] | MIC (Acinetobacter lwoffii [8]) [µg/mL] | MIC (Pseudomonas aeruginosa [9]) [µg/mL] | MIC (Staphylococcus aureus [10]) [µg/mL] | MIC (Staphylococcus aureus [11]) [µg/mL] | MIC (Staphylococcus aureus [12]) [µg/mL] | MIC (Staphylococcus aureus [13]) [µg/mL] | MIC (Acinetobacter lwoffii [14]) [µg/mL] | MIC (Staphylococcus aureus [15]) [µg/mL] | MIC (Staphylococcus aureus [16]) [µg/mL]
1 | N[C@H]1[C@@H](O[C@H]2[C@H](O)[C@@H](OCc3cccc4ccccc34)[C@H](N)C[C@@H]2N)O[C@H](CO)[C@@H](O)[C@@H]1OCc1cccc2ccccc12 | 128 (≈ 212 µM) | > 128 | 128 (≈ 212 µM) | 32 (≈ 53 µM) | 32 (≈ 53 µM) | 64 (≈ 106 µM) | 128 (≈ 212 µM) | 64 (≈ 106 µM) | 128 (≈ 212 µM) | 128 (≈ 212 µM) | 64 (≈ 106 µM) | 32 (≈ 53 µM) | 32 (≈ 53 µM) | 64 (≈ 106 µM) | > 128 | 64 (≈ 106 µM) | –
2 | NC[C@@H]1O[C@H](O[C@H]2[C@@H](O)[C@H](O[C@@H]3[C@@H](O)[C@H](N)C[C@H](N)[C@H]3O[C@H]3O[C@H](CN)[C@@H](O)[C@H](O)[C@H]3N)O[C@@H]2CO)[C@H](N)[C@@H](O)[C@@H]1O [FRAMYCETIN] | 1 (≈ 1.63 µM) | 32 (≈ 52.1 µM) | 2 (≈ 3.25 µM) | 32 (≈ 52.1 µM) | > 128 | 4 (≈ 6.51 µM) | 16 (≈ 26 µM) | 64 (≈ 104 µM) | 0.5 (≈ 0.813 µM) | 128 (≈ 208 µM) | 1 (≈ 1.63 µM) | > 128 | 2 (≈ 3.25 µM) | 1 (≈ 1.63 µM) | > 128 | 2 (≈ 3.25 µM) | 128 (≈ 208 µM)
3 | NC[C@H]1O[C@H](O[C@H]2[C@H](O)[C@@H](OCCCCc3ccc4ccccc4c3)[C@H](N)C[C@@H]2N)[C@H](N)[C@@H](OCCCCc2ccc3ccccc3c2)[C@@H]1OCCCCc1ccc2ccccc2c1 | > 128 | 128 (≈ 147 µM) | 128 (≈ 147 µM) | 128 (≈ 147 µM) | 128 (≈ 147 µM) | 128 (≈ 147 µM) | – | 128 (≈ 147 µM) | – | 128 (≈ 147 µM) | 128 (≈ 147 µM) | > 128 | > 128 | > 128 | – | 128 (≈ 147 µM) | > 128
4 | NC[C@H]1O[C@H](O[C@H]2[C@H](O)[C@@H](OCc3cccc4ccccc34)[C@H](N)C[C@@H]2N)[C@H](N)[C@@H](OCc2cccc3ccccc23)[C@@H]1O | 32 (≈ 53.1 µM) | > 128 | 32 (≈ 53.1 µM) | 16 (≈ 26.5 µM) | 8 (≈ 13.3 µM) | 16 (≈ 26.5 µM) | > 128 | 32 (≈ 53.1 µM) | 16 (≈ 26.5 µM) | 64 (≈ 106 µM) | 32 (≈ 53.1 µM) | 8 (≈ 13.3 µM) | 8 (≈ 13.3 µM) | 16 (≈ 26.5 µM) | > 128 | 16 (≈ 26.5 µM) | 8 (≈ 13.3 µM)
5 | NC[C@H]1O[C@H](O[C@H]2[C@H](O)[C@@H](O)[C@H](N)C[C@@H]2N)[C@H](N)[C@@H](O)[C@@H]1O [NEAMINE] | 32 (≈ 99.3 µM) | > 128 | 32 (≈ 99.3 µM) | > 128 | > 128 | > 128 | 32 (≈ 99.3 µM) | > 128 | 2 (≈ 6.2 µM) | > 128 | 16 (≈ 49.6 µM) | > 128 | 32 (≈ 99.3 µM) | 32 (≈ 99.3 µM) | > 128 | 16 (≈ 49.6 µM) | ≥ 128
6 | NC[C@H]1O[C@H](O[C@H]2[C@H](O)[C@@H](OCc3ccc4ccccc4c3)[C@H](N)C[C@@H]2N)[C@H](N)[C@@H](OCc2ccc3ccccc3c2)[C@@H]1O | 64 (≈ 106 µM) | > 128 | 64 (≈ 106 µM) | 8 (≈ 13.3 µM) | 4 (≈ 6.64 µM) | 64 (≈ 106 µM) | ≥ 128 | 128 (≈ 212 µM) | 64 (≈ 106 µM) | 128 (≈ 212 µM) | 8 (≈ 13.3 µM) | 16 (≈ 26.5 µM) | 8 (≈ 13.3 µM) | 8 (≈ 13.3 µM) | > 128 | 8 (≈ 13.3 µM) | 16 (≈ 26.5 µM)
7 | CCCCCCCCCCCCCCCCCCO[C@@H]1[C@@H](N)[C@@H](O[C@H]2[C@H](O)[C@@H](OCCCCCCCCCCCCCCCCCC)[C@H](N)C[C@@H]2N)O[C@H](CN)[C@H]1O | > 128 | > 128 | > 128 | 256 (≈ 309 µM) | 128 (≈ 155 µM) | > 128 | – | > 128 | – | > 128 | 256 (≈ 309 µM) | > 128 | > 128 | > 128 | – | > 128 | > 128
8 | CCCCCCO[C@@H]1[C@@H](N)[C@@H](O[C@H]2[C@H](O)[C@@H](OCCCCCC)[C@H](N)C[C@@H]2N)O[C@H](CN)[C@H]1O | 128 (≈ 261 µM) | > 128 | 128 (≈ 261 µM) | > 128 | > 128 | 128 (≈ 261 µM) | > 128 | > 128 | > 128 | > 128 | > 128 | 128 (≈ 261 µM) | 128 (≈ 261 µM) | 128 (≈ 261 µM) | > 128 | 128 (≈ 261 µM) | 128 (≈ 261 µM)
9 | N[C@H]1[C@@H](O[C@H]2[C@H](O)[C@@H](OCc3cccc4ccccc34)[C@H](N)C[C@@H]2N)O[C@H](CO)[C@@H](OCc2cccc3ccccc23)[C@@H]1OCc1cccc2ccccc12 | 16 (≈ 21.5 µM) | 32 (≈ 43 µM) | 16 (≈ 21.5 µM) | 16 (≈ 21.5 µM) | 4 (≈ 5.38 µM) | 16 (≈ 21.5 µM) | 128 (≈ 172 µM) | 32 (≈ 43 µM) | 1 (≈ 1.34 µM) | 32 (≈ 43 µM) | 8 (≈ 10.8 µM) | 32 (≈ 43 µM) | 2 (≈ 2.69 µM) | 8 (≈ 10.8 µM) | 128 (≈ 172 µM) | 8 (≈ 10.8 µM) | 32 (≈ 43 µM)
10 | N[C@H]1[C@@H](O[C@H]2[C@H](O)[C@@H](OCc3ccc4ccccc4c3)[C@H](N)C[C@@H]2N)O[C@H](CO)[C@@H](OCc2ccc3ccccc3c2)[C@@H]1OCc1ccc2ccccc2c1 | 32 (≈ 43 µM) | 32 (≈ 43 µM) | 64 (≈ 86 µM) | 8 (≈ 10.8 µM) | 4 (≈ 5.38 µM) | 16 (≈ 21.5 µM) | 32 (≈ 43 µM) | 32 (≈ 43 µM) | 1 (≈ 1.34 µM) | 32 (≈ 43 µM) | 16 (≈ 21.5 µM) | 64 (≈ 86 µM) | 2 (≈ 2.69 µM) | 16 (≈ 21.5 µM) | > 128 | 32 (≈ 43 µM) | 128 (≈ 172 µM)
